Measurements as given in ChEMBL document CHEMBL1133351, “Synthesis and evaluation of vitamin D-based cationic lipids for gene delivery in vitro” (2000).

Assays:
[1] = Transfection activity of compound was tested in lewis lung carcinoma (3LL) cells (Level of luciferase gene expression is expressed as mean of relative light units (RLU) per well); assay type: functional, cell-based; settings: Mus musculus
Procedure, shortened: (§1)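 Cationic lipid:DOPE (1:1 molar) films hydrated in PBS pH 7.4 (5 mM cationic lipid), bath-sonicated. pCMV-Luc (CMV-driven firefly luciferase) 1 µg in serum-free CHO-S-SFM mixed with 5 nmol lipid in HBSS, 5–10 min RT. Cells 5×10^4/well seeded 24 h prior; 5 h exposure, then FBS; medium replaced at 24 h; lysed 24 h later; luciferase luminescence (10 s), RLU/well, mean of triplicates.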

HEK293 = experiment: Transfection activity of compound was tested in human embryonic kidney (293) cells (Level of luciferase gene expression is expressed as mean of relative light units (RLU) per well); assay type: functional; procedure, shortened: as §1
HeLa = experiment: Transfection activity of compound was tested in human cervical adenocarcinoma (HeLa) cells (Level of luciferase gene expression is expressed as mean of relative light units (RLU) per well); assay type: functional; procedure, shortened: as §1
NIH3T3 = experiment: Transfection activity of compound was tested in murine embryonic fibroblast (NIH3T3) cells (Level of luciferase gene expression is expressed as mean of relative light units (RLU) per well); assay type: functional, Mus musculus; procedure, shortened: as §1

Compound	RLU/well [1]	RLU/well (HEK293)	RLU/well (HeLa)	RLU/well (NIH3T3)
C=C1CC[C@H](OC(=O)NCC[N+](C)(C)C)C/C1=C/C=C1\CCC[C@]2(C)[C@@H]([C@H](C)/C=C/[C@H](C)C(C)C)CC[C@@H]12.[I-]	4000	1.6e+06	38000	180000
C=C1CC[C@H](OC(=O)NCCN(CCN)CCN)C/C1=C/C=C1\CCC[C@]2(C)[C@@H]([C@H](C)CCCC(C)C)CC[C@@H]12.Cl	150000	3.2e+07	1.4e+06	690000
C=C1CC[C@H](OC(=O)NCCN(CCN)CCN)C/C1=C/C=C1\CCC[C@]2(C)[C@@H]([C@H](C)/C=C/[C@H](C)C(C)C)CC[C@@H]12.Cl	590000	4.8e+07	540000	1.9e+06
C=C1CC[C@H](OC(=O)NCC[N+](C)(C)C)C/C1=C/C=C1\CCC[C@]2(C)[C@@H]([C@H](C)CCCC(C)C)CC[C@@H]12.[I-]	5300	560000	18000	570000
C=C1CC[C@H](OC(=O)NCCN(C)C)C/C1=C/C=C1\CCC[C@]2(C)[C@@H]([C@H](C)/C=C/[C@H](C)C(C)C)CC[C@@H]12.Cl	800000	3.9e+06	2.6e+06	270000
C=C1CC[C@H](OC(=O)NCCCCN)C/C1=C/C=C1\CCC[C@]2(C)[C@@H]([C@H](C)/C=C/[C@H](C)C(C)C)CC[C@@H]12.Cl	610000	6.3e+07	930000	2.1e+06
C=C1CC[C@H](OC(=O)NCCN(C)C)C/C1=C/C=C1\CCC[C@]2(C)[C@@H]([C@H](C)CCCC(C)C)CC[C@@H]12.Cl	220000	1.1e+06	290000	120000
C=C1CC[C@H](OC(=O)NCCCCN)C/C1=C/C=C1\CCC[C@]2(C)[C@@H]([C@H](C)CCCC(C)C)CC[C@@H]12.Cl	820000	4.7e+07	1.7e+06	7.8e+06
